# Rows were chosen to be rich in hits. Some 1.3% of all compounds tested hit in one or more screens of this group.
# PP5 inh – PP5 (human) phosphatase inhibition | AID 1987 | P53041 | purified PP5c, OMFP substrate fluorescence | 320,000 compounds, 0.18% hits | inhibition, % at 6.7 µM;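 active means inhibition above the campaign's mean inhibition across all tested compounds plus 3 SD, cut at about 9.5% in these data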;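 further: 0% = DMSO only and 100% = 100 µM cantharidin control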
# NR2E3 ag-1 – agonists of human NR2E3 nuclear receptor; Q9Y5X4; CHO-S Gal4-NCOR/VP16-NR2E3 two-hybrid, luciferase; inhibition of corepressor binding, % at 3.98 µM; 360,000 compounds, 0.35% hits;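 active means inhibition above the mean of all tested compounds plus 3 SD, cut at about 70% in these data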;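 further: 0% = DMSO with NR2E3 transfected cells and 100% = cells lacking NR2E3 construct; higher means lower luciferase signal from less NR2E3 corepressor binding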
# Target sequence (Q9Y5X4 whole entry, looked up, the tested form may be a part): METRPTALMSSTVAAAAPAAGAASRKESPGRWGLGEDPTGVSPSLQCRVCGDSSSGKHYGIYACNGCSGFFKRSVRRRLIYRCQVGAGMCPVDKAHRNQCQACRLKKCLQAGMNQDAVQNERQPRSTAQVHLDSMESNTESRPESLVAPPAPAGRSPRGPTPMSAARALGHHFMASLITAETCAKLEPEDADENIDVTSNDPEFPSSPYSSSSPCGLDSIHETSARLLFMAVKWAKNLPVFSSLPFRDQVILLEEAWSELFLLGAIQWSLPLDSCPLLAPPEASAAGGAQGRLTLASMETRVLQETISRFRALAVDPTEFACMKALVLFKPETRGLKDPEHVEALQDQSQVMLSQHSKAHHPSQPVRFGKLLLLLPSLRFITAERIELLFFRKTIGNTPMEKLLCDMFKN
# NR2E3 ag-2 – agonists of human nuclear receptor NR2E3; 320,000 compounds, 0.12% hits; Q9Y5X4; inhibition of corepressor binding, % at 4.78 µM; GST-NR2E3/biotin-RetCOR TR-FRET, 1536-well;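 active means percent inhibition above the cutoff of mean plus 3 SD of all tested compounds, set per screening campaign, cut at about 20% in these data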;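 further: 0% = DMSO wells and 100% = biotin wells as full block of FRET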
#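 Material: NR2E3–RetCOR corepressor complex / Amount: 1.35 nM GST-NR2E3 / Medium: Tris pH 7.5 / Compound: single nominal compound dose of 4.8 µM / Incubation: 5 h at 4 °C / Technique: TR-FRET, Eu(K)-anti-GST donor, streptavidin-D2 acceptor, ex 340, em 617/671 nm / Read-out basis: percent loss of FRET ratio relative to control wells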
# PP1 counter – PP1-alpha (human) inhibition in PP5 counter-screen | P62136 | purified PP1alpha, OMFP fluorescence | inhibition, % at 6.7 µM | 320,000 compounds, 0.9% hits;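 active means inhibition above the mean inhibition of all tested compounds plus 3 SD, computed separately for each screening campaign, cut at about 15% in these data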
# PP1 inh confirm – confirmation of human PP1 phosphatase inhibitors. purified PP1alpha, OMFP substrate fluorescence. 1,900 compounds, 52% hits. inhibition, % at 6.7 µM. shares compounds with PP1 counter;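 active means mean PP1 inhibition above a set limit taken from the earlier primary screen, cut at about 15% in these data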
# PP5 counter – inhibits human PP5 phosphatase in PP1 counter-screen. shares compounds with PP1 counter. purified PP5c, OMFP fluorescence. inhibition, % at 6.7 µM. 1,900 compounds, 4% hits;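 active means mean PP5 inhibition over triplicate wells above about 9.5% taken from the earlier PP1 screen, limit read from the data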
# * = called active by the depositor; / = no result given.
SMILES,PP5 inh,NR2E3 ag-1,NR2E3 ag-2,PP1 counter,PP1 inh confirm,PP5 counter
Cc1noc(/C=C/c2ccco2)c1S(=O)(=O)N1CCC(C(=O)N2CCc3ccccc3C2)CC1,6,-4,-1,19*,26*,2
COc1ccc(-c2oc3ccccc3c2C#Cc2cncn2C)cc1,3,17,1,18*,25*,-6
COc1ccc(C)cc1NC(=O)c1cc2c(s1)CCC2,1,-68,0,18*,-1,-2
Cc1ccc(Cn2nnc3c(=O)[nH]c(C4CCN(S(=O)(=O)c5ccc(F)cc5)CC4)nc32)cc1,2,9,3,14,/,/
CC1Cc2ccccc2N1Cc1cc(=O)n2ccsc2n1 (centres undefined),-4,-34,2,22*,19*,-2
COc1ccc(CNC(=O)C[C@H]2C[C@H](C(=O)N(C(C)C)C(C)C)[C@@]3(C)c4[nH]c5cc(-c6ccco6)ccc5c4CCN3C2=O)cc1OC,/,-39,/,/,/,/
O=C(NCCCN1CCOCC1)c1cnccn1,-2,-1,0,-3,/,/
O=C(O)c1ccccc1N/N=C/c1cc(Br)cc(Br)c1O,1,-159,2,23*,11,-1
CC(=O)OCCN1c2ccccc2Sc2cnccc21,/,10,/,/,/,/
CC(NC(=O)CSc1ncn[nH]1)c1ccc(Cl)cc1Cl (centres undefined),/,-30,/,/,/,/
c1cc2c3c(cccc3c1)NC1(CCCCC1)N2,1,-12,7,26*,10,18*
Cc1cc(C(=O)NNc2ccc(F)cc2)no1,3,16,-1,-3,/,/
O=C(O)C1C2CCC(O2)C1C(=O)Nc1cnn(Cc2ccccc2)c1 (centres undefined),41*,0,-3,24*,7,18*
CC(=O)Nc1ccc(NC(=O)c2ccc(COc3ccc4c(C)cc(=O)oc4c3)cc2)cc1,-6,/,-1,0,/,/
O=C(Nc1nc2ccccc2s1)c1cc(-c2ccco2)nc2ccccc12,0,-32,1,-2,/,/
COc1ccc(S(=O)(=O)N2CCC(C(=O)N[C@H](C(=O)N3CCCCCC3)C(C)C)CC2)cc1,2,21,1,0,/,/
Cn1cccc1-c1nc2ccccc2[nH]1,-4,-62,-3,1,/,/
Cc1sc2nc(CN3CCOCC3)nc(N3CCN(S(=O)(=O)c4ccccc4)CC3)c2c1C,3,-12,3,-3,/,/
CC1(O)C(=O)C=C2C=C(c3ccsc3)OC=C2C1=O (centres undefined),0,/,1,18*,7,0
NC(=O)[C@H]1CC2(CC(c3cccc(NC(=O)CC(c4ccccc4)c4ccccc4)c3)=NO2)CN1C(=O)c1ccccc1C(=O)c1ccccc1 (some centres undefined),3,2,4,19*,12,0
O=C(NC(C(=O)N/N=C/c1cc([N+](=O)[O-])ccc1O)c1n[nH]c(=O)c2ccccc12)c1ccccc1 (centres undefined),4,-7,2,27*,18*,1
CC(C)c1ccc(S(=O)(=O)N2CCN(CC(O)CN3CCOCC3)CC2)cc1 (centres undefined),-2,-11,0,-3,/,/
CCS(=O)(=O)c1ccc(N=Nc2ccc(O)c3ncccc23)c(OC)c1,/,-27,/,/,/,/
Cc1nc(SC(C)C(=O)Nc2cccc(C(F)(F)F)c2)c2c(C)c(C(=O)O)sc2n1 (centres undefined),-1,-8,3,45*,15*,-5
O=C(COc1ccccc1/C=C1\SC(=S)NC1=O)Nc1ccc(F)cc1,/,-18,/,/,/,/
SMILES,PP5 inh,NR2E3 ag-1,NR2E3 ag-2,PP1 counter,PP1 inh confirm,PP5 counter
CNc1cc(C)nc(-n2nc(C)cc2C)n1,0,-14,-2,5,/,/
COc1ccc(C[C@H]2CN3C(=NC[C@@H]3Cc3ccccc3)N2CCNC(=O)c2ccc(C)c(Br)c2)cc1,-1,3,6,22*,-7,-2
CC(C)NC(=O)C1(C)CCCN1Cc1ccccc1C#N (centres undefined),/,4,/,/,/,/
CCCCCCCCCCC[N+](C)(C)CC/C=C1/c2ccccc2Sc2ccc(Cl)cc21,5,-5,3,39*,9,2
Clc1ccc(N=c2ssnc2Cl)cc1,0,8,1,19*,1,-1
CCc1ccc(N=c2c([N+](=O)[O-])nn(-c3ccc4c(c3)OCCO4)n2O)cc1,-1,-76,-3,-1,/,/
